This is a sample that favours compounds with a hit; in the whole collection about 2.4% have one here.
miR122 inh: miR-122 inhibition in Huh7 cells; activation (reporter increase), % at 12.5 µM; hit rate 0.3% among 340,000; AID 602342; Huh7 miR-122 Renilla luciferase sensor, 48 h; neutral wells = 0, positive control = 100;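 active = mean replicate activation score at least 90 and every replicate individually at or above 90; inconclusive = only one of the two criteria met; inactive = neither criterion met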;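 note: higher luciferase means less miR-122 activity so hits act as miR-122 inhibitors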
Rtt109 Vps75: C. albicans Rtt109 histone acetyltransferase inhibition; Q5AAJ8; purified Rtt109/Vps75, ThioGlo CoA-SH fluorescence, 4 h; inhibition, % at 34.9 µM; hit rate 0.16% among 330,000;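 active = inhibition of at least 50% in every replicate; inconclusive = best replicate reaches 50% inhibition but some replicates fall short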
Target sequence (Q5AAJ8 whole entry, looked up): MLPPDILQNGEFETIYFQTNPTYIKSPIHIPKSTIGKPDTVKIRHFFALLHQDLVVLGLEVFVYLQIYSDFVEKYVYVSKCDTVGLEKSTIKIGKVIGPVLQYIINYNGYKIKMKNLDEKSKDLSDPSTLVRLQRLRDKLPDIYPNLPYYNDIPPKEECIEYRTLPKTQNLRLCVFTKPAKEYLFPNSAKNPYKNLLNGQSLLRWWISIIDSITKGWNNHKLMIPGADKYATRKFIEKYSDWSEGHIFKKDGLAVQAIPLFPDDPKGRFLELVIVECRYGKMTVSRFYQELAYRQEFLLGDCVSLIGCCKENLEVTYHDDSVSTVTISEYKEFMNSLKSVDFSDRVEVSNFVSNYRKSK
INS-1E GSIS act: primary screen for activators of insulin secretion dependent on glucose, INS-1E cells, GLuc reporter luminescence. INS-1E GLuc reporter insulin secretion, 2-3 h. AID 743287. activation, % at 16.6 µM. hit rate 0.61% among 370,000;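 active = lowest replicate activation of at least 40%, so every replicate reaches that level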;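 note: 0% = median of neutral control wells and 100% = median of IBMX positive control wells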
Cneo AK release: causes C. neoformans cell lysis | hit rate 0.2% among 360,000 | lysis activity, % at 15 µM | adenylate kinase release luminescence, 4 h; normalised: neutral wells 0, clomiphene wells 100;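 active = mean lysis activity across replicates of at least 80%, whatever share of replicates individually reach that level; inactive = mean lysis activity below 80%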
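Signal: Adenylate kinase release luminescence | Assay system: Log-phase Cryptococcus neoformans yeast cells | Input: Cells at 5 × 10^6 per mL | Buffer or medium: Fresh YPD growth medium | Compound: Single dose | Schedule: Static 4 h at 37 °C with compound, 1 h detection | Controls: Clomiphene | Read-out: Luminescence rise reflecting yeast cell lysis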
dFosB act: enhances mouse delta FosB homodimer DNA binding. P13346. hit rate 0.99% among 340,000. activation, % at 25 µM. AID 493131. purified delta FosB, TAMRA-CDK5 oligo fluorescence polarization; percent of positive-control signal above neutral wells;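 active = mean activation above about 17%, with every replicate also reaching it, limit read from the data, passing the limit was not always enough; inconclusive = only one of the two conditions met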
Target sequence (P13346 whole entry, looked up): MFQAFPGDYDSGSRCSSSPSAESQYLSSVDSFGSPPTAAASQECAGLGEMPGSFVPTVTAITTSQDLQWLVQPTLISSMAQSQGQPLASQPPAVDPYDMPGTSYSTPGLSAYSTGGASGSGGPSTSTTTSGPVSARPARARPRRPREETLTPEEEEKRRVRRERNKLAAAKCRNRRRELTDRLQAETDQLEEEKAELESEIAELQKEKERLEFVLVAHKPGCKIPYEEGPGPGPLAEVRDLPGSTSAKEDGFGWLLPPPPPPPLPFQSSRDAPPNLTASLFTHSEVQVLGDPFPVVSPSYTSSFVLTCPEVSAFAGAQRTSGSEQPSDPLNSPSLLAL
Env fusion inh: blocks HIV Env-driven cell-cell fusion | HeLa-JRFL Env/CEM21 cell fusion, luciferase | inhibition, % at 12.3 µM | hit rate 1.1% among 360,000 | AID 651610;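 active = mean replicate inhibition score of at least 50 and every replicate individually at or above 50; inconclusive = only one of the two criteria met; inactive = mean below 50 and not all replicates reaching 50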;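 note: 0% = plate neutral controls and 100% = maraviroc near 300 nM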
* = called active by the depositor; ? = inconclusive; · = not tested or not shown; + = active, no number; ! = repeats disagree; [ ] = remark or other dose.

SMILES | miR122 inh | Rtt109 Vps75 | INS-1E GSIS act | Cneo AK release | dFosB act | Env fusion inh
Cc1ccccc1OCc1nc(-c2ccc(NC(=O)c3ccco3)cc2)no1 | -3.3 | -12.4 | · | 3.2 | 3.5 | ·
COc1ccccc1-c1cnc2c(c1)C(=O)N([C@@H](C)CO)C[C@H](C)[C@H](CN(C)C(=O)CN(C)C)O2 | -0.2[16.7 µM] | · | 6.2 | -4.4 | · | 22.8[16.7 µM]
CCC1=NN(C(=O)c2ccccc2O)C(O)(c2ccccc2)C1 (stereo not given) | + | 0.8 | · | -2.1 | -5.7 | 13.5
CCCC(=O)Nc1ccc2c(c1)C(=O)N(C)C[C@H](OC)[C@@H](C)CN(C(=O)CC)[C@@H](C)CO2 | -14.8[16.7 µM] | · | 1.0 | · | · | ·
COCCn1c(SCC(=O)Nc2cc(C)on2)nc2c([nH]c3ccccc32)c1=O | -3.0 | · | 25.7 | -7.7 | · | 58.8*
CC1=C(C)/C(=N\OS(=O)(=O)c2ccc(C)cc2)C=CC1=O | · | 108.6* | 225.1* | · | -4.2 | -298.0
C[C@H](CO)N1C[C@H](C)[C@H](CN(C)S(=O)(=O)c2ccccc2F)Oc2ncc(/C=C/c3ccccc3)cc2C1=O | 21.9[16.7 µM] | · | -9.3 | -1.6 | · | 70.8*[16.7 µM]
Cc1nnn(-c2nonc2N)c1C(=O)N/N=C/c1cccc2ccccc12 | · | -2.7 | 85.8* | · | 9.0 | -32.5
CCOc1ccc(Nc2oc(-c3ccc(Cl)cc3)nc2C#N)cc1 | 10.5 | 0.6 | 73.3* | 1.5 | -1.0 | -83.6
COc1ccc(NC(=O)Nc2ccc3c(c2)C(=O)N([C@@H](C)CO)C[C@@H](C)[C@@H](CN(C)Cc2ccc(C(F)(F)F)cc2)O3)cc1 | 0.1[16.7 µM] | · | -7.0 | 15.0 | · | ?
Cc1ccccc1-n1c(=O)cc(NCc2ccc3c(c2)OCO3)[nH]c1=O | 1.0 | -5.1 | · | 3.1 | -3.7 | -15.4
O=C(NCC(=O)N(Cc1cccs1)C(C(=O)NC1CCCCC1)c1ccco1)c1ccco1 (stereo not given) | 20.8 | 18.8 | -0.5 | 1.3 | -3.7 | ·
CCN(CC)CCNCc1ccc(Br)cc1OCC(=O)NCc1ccccc1 | 1.6 | 4.0 | 62.3* | -1.5 | -12.2 | 9.7
Cc1ccc(C2CCN(C(=S)NC3CCCCC3)C2)cc1 (stereo not given) | 2.4 | -4.8 | -14.0 | 119.1* | -5.3 | 2.1
COCC(=O)N1CC2(C1)[C@@H](c1ccccc1)[C@H](CO)N2C(=O)c1ccncc1 | · | · | 9.0 | · | · | ·
Cc1ccc(S(=O)(=O)N[C@H]2CC[C@H](CCNC(=O)C3CCCC3)O[C@@H]2CO)cc1 | -16.3[16.7 µM] | · | 14.1 | 95.4* | · | 7.7[16.7 µM]
O=C(c1ccccc1)N1CCN(c2ncnc3sc4c(c23)CCC4)CC1 | -4.5 | 15.8 | · | -1.2 | 2.3 | 87.0*
CCOc1cccc2sc(N(CCCN(C)C)C(=O)c3ccc(S(=O)(=O)N4CCc5ccccc5C4)cc3)nc12 | -10.3 | 31.9 | -33.8 | 31.5 | 6.8 | 50.9
O=C(C[C@@H]1CC[C@H]2[C@@H](COC[C@@H](O)CN2C(=O)Nc2ccc(Cl)c(Cl)c2)O1)NCc1ccccc1 | -2.8[16.7 µM] | · | -17.3 | -4.1 | · | ·
C=CCn1c(SCC#N)nc2sc(CC)cc2c1=O | -3.7 | -8.3 | 88.7* | -2.8 | -10.3 | 13.1
CCCNC(=O)N1CC(=O)N2[C@H](CO)[C@H](c3ccc(C#Cc4ccccc4)cc3)[C@@H]2C1 | · | · | 13.3 | · | · | ·
Cc1noc(C)c1NC(=O)N(C)C[C@@H]1Oc2c(NC(=O)Nc3cccc4ccccc34)cccc2C(=O)N([C@@H](C)CO)C[C@H]1C | -2.3[16.7 µM] | · | -2.7 | 1.4 | · | ·
C[C@H](CO)N1C[C@H](C)[C@@H](CN(C)C(=O)Nc2ccc3c(c2)OCO3)Oc2ccc(NC(=O)c3ccncc3)cc2CC1=O | 13.7[16.7 µM] | · | 0.1 | -0.7 | · | -1.3[16.7 µM]
COc1ccc2c3c(n(C)c2c1)[C@H](CO)N(C(=O)CN(C)C)CC31CN(C(=O)CN(C)C)C1 | · | · | 10.9 | · | · | ·
CN1C(=O)c2cc(NC(=O)C3CCOCC3)ccc2OC[C@@H]2O[C@@H](CC(=O)O)CC[C@@H]21 | 6.1[16.7 µM] | · | 11.6 | 0.5 | · | -7.8[16.7 µM]
SMILES | miR122 inh | Rtt109 Vps75 | INS-1E GSIS act | Cneo AK release | dFosB act | Env fusion inh
COc1ccc(/C=N/NC(=O)CCC(=O)Nc2ccccc2)cc1OC | · | -4.8 | 37.6 | · | 5.3 | -6.4
COc1ccc(S(=O)(=O)NC2CCCCC2)cc1C | 137.1* | 5.2 | 42.9* | -1.0 | 1.1 | ·
CCCCN(C)C(=O)C(Cc1ccccc1)NS(=O)(=O)c1ccc2c(c1)CCC(=O)N2 (stereo not given) | -1.4 | -0.1 | 3.5 | 0.8 | -7.7 | 67.0*
COc1ccc(NC(=O)Nc2ccc3c(c2)C(=O)N([C@H](C)CO)C[C@@H](C)[C@H](CN(C)Cc2ccc(C(F)(F)F)cc2)OCCCC[C@@H](C)O3)cc1 | -2.1[16.7 µM] | · | -23.2 | -2.2 | · | 68.4*[16.7 µM]
Cc1cc2nc(N3CCN(C(=O)c4cccs4)CC3)sc2cc1C | -2.8 | -3.3 | 22.1 | 36.4 | -6.7 | -60.7
O=C1COc2ccc(C(=O)c3ccccc3C(=O)NCc3ccco3)cc2N1 | -8.8 | 72.5* | · | 1.8 | -1.8 | ·
COC(=O)C1=C(C)N(Cc2ccccc2)C(=S)N[C@H]1c1ccc(Br)cc1 | 1.9 | -3.2 | -7.8 | 11.0 | -4.3 | 66.7*
CCOc1ccccc1CNS(=O)(=O)c1cc(-c2cc(C)no2)ccc1OC | 52.6 | 0.7 | 0.8 | 1.8 | -6.7 | 4.5
CCc1ccc(NC(=O)C(CC)Sc2nc3cc4c(cc3c(=O)n2Cc2ccco2)OCO4)cc1 (stereo not given) | 138.5* | 0.3 | · | -1.0 | -2.9 | -60.8
CCc1c(C)sc(NC(=O)c2cc(-c3ccc(OC)c(OC)c3)on2)c1C#N | -2.7 | -10.4 | 80.4* | · | 4.6 | -156.4
Cc1ccc(C(=O)NCCSc2ccc(Cl)cc2)cc1S(=O)(=O)Nc1ccccc1 | 130.9* | 21.4 | -47.9 | -0.1 | 0.0 | ·
CC(=O)N1CCOc2ccc(S(=O)(=O)NCCc3cccc(C)c3)cc21 | 116.5* | -3.5 | · | 0.3 | -1.7 | 6.1
NC(=O)c1cc([N+](=O)[O-])ccc1NCc1cccc2ccccc12 | · | -1.8 | -4.1 | 11.7 | -5.1 | ?
Cn1c(CS(=O)Cc2c(Cl)cccc2Cl)nnc1SCc1ccc(Cl)cc1 (stereo not given) | 2.0 | -2.3 | -34.2 | · | -2.3 | 62.0*
O=C(Nc1ccccc1)c1cccc(N2C(=O)C3C4C=CC(C5CC45)C3C2=O)c1 (stereo not given) | · | 9.1 | -25.1 | · | -16.5 | 8.2
C=CCNc1cc(C)oc(=O)c1C(=O)CC | · | -1.1 | 42.6 | · | -2.1 | -11.5
O=C(Nc1ccc(Cl)c(Cl)c1)Nc1ccc(N2CCCC2)c(S(=O)(=O)Nc2ccccc2Cl)c1 | · | -0.8 | -3.6 | · | 1.3 | 81.0*
O=C(COc1ccccc1[N+](=O)[O-])Nc1cccc(S(=O)(=O)NC2=NCCCCC2)c1 | · | 25.2 | -4.2 | · | -0.7 | 8.6
COc1ccc(S(=O)(=O)Nc2cccc3c2O[C@@H](CN(C)Cc2ccc(Cl)c(Cl)c2)[C@@H](C)CN([C@@H](C)CO)C3=O)cc1 | 27.5[16.7 µM] | · | -25.0 | · | · | -15.6[16.7 µM]
CN(C)CCNc1ccc(CO)c2oc3ccc(O)cc3c(=O)c12 | -11.0 | 4.5 | · | · | 25.6* | 44.0
